Hits are enriched below; roughly 2.2% of the tested compounds scored in any of these assays.
PPC-1+TRAIL kill = compounds killing PPC-1 cancer cells with TRAIL present (potentiator screen, no TRAIL-free arm). PPC-1 cells + TRAIL, ATPLite viability luminescence. cell killing (% activity), % at 4 µM or 5 µM. hit rate 0.41% among 220,000;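 active means cell killing above 50% in the first pass at 4 µM, then a duplicate retest at 5 µM averaging 50% or more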;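 further: plate controls were cells with TRAIL plus DMSO for no effect and medium-only wells lacking cells for full effect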
C8 TRAIL sens = caspase-8 TRAIL sensitization. inhibition (viability loss, TRAIL sensitization), % at 10 µM. hit rate 1% among 360,000. NB7+C8 cells + TRAIL, ATPlite viability luminescence;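 active means compounds causing at least 50% loss of cell viability in the single-dose screen, relative to plate controls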
APP 5'UTR act = APP 5'UTR luciferase reporter activation; SH-SY5Y APP 5'UTR luciferase reporter, luminescence; zero percent = DMSO vehicle wells; activation, % at 2 µM; hit rate 1% among 190,000; AID 1276;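 active means activation above a set limit, based on mean plus 3 SD of controls, cut at about 140% in these data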
NF-kB neuron act = raises NF-kB expression in human neuronal cells. NF-kB reporter expression; stronger effect = higher value. fold change at 12.5 µM. hit rate 1.6% among 190,000; in the data active means fold change above about 3.3
FLuc inhib CS = Photinus pyralis luciferase inhibition counter-screen; hit rate 1.5% among 200,000; P08659; ATPLite firefly luciferase biochemical luminescence, 10 min; inhibition, % at 10 µM;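 active means inhibition above about 50% when tested at 10 µM, limit read from the data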
Target sequence (P08659 whole entry, looked up): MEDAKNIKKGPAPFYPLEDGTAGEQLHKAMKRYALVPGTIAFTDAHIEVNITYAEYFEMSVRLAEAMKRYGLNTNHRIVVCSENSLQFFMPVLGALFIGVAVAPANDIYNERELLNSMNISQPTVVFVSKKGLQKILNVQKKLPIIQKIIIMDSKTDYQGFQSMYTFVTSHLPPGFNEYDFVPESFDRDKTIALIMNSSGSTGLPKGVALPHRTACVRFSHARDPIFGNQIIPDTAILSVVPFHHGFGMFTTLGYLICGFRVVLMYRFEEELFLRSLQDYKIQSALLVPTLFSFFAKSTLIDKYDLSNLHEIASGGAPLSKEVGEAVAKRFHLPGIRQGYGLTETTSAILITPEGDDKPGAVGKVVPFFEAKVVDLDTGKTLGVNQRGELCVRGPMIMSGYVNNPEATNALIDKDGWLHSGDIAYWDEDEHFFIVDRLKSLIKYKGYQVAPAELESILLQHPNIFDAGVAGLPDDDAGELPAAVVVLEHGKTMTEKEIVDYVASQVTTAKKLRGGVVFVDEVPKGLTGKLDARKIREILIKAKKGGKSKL
FLuc stim CS = affects firefly luciferase, flagging false hits in luciferase stimulation screens. activation factor at 10 µM. P08659. ATPlite luciferase biochemical, luminescence, 10 min; 0 = ATP-free wells, 1 = DMSO control. 200,000 tested, under 10 active. AID 1027;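 active means luciferase activation factor, scaled between plate controls, of at least 2 with compound at 10 µM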
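Material: luciferase plus luciferin reagent, cell-free. Medium: PBS buffer for ATP. Also added: ATP substrate, dispensed from a 10.24 µM working solution in PBS. Doses: test compounds dosed from 2 mM stocks in 100% DMSO. Incubation: 10 min post-reagent at room temperature. Technique: light output (luminescence). Read-out basis: luminescence gain marking luciferase activators.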
Active calls of the source: *; . = no result given.

SMILES | PPC-1+TRAIL kill | C8 TRAIL sens | APP 5'UTR act | NF-kB neuron act | FLuc inhib CS | FLuc stim CS
Cc1cc(-c2ccccc2)n[nH]1 | -5 | 1 | 15 | 1.1 | 2 | 1
CCOC(=O)N1N=C(c2ccccc2)CC1(O)C(F)(F)F (stereo unspecified) | 17 | 4 | 95 | 1.6 | 9 | 0.9
Cn1nccc1C(=O)N1CCCC(N2CCN(Cc3ccc4c(c3)OCO4)CC2)C1 (stereo unspecified) | . | 14 | . | . | . | .
CC(=O)c1cccc(NC(=S)NC(=O)c2cccc(Cl)c2)c1 | -7 | 10 | 60 | 2.1 | 7 | 0.9
CCCCNC(=O)C[C@@H]1C[C@@]2(C(=O)OCC)CCCC=C2N(Cc2ccco2)C1=O | . | -10 | . | . | . | .
Cc1ccccc1-c1nc(-c2cccnc2)no1 | 15 | 10 | 76 | 3.7* | 21 | 0.8
O=C(N/N=C/c1ccc(F)cc1)c1ccccc1 | 37 | 32 | 66 | 2.6 | 75* | 0.2
CCC(C(=O)O)n1nc(-c2ccccc2)c2cc(Cl)ccc21 (stereo unspecified) | 2 | -2 | -17 | 1.1 | -6 | 1.1
CCOc1cc(NC(=O)c2ccccn2)c(OCC)cc1NC(=O)c1ccccc1 | . | -6 | -13 | 0.92 | 0 | 1
CS(=O)(=O)c1cccc(C(=O)OCC(=O)c2ccc3c(c2)OCCO3)c1 | . | 4 | . | . | . | .
O=C(Nc1ccc(-c2nc3ccccc3o2)cc1)C1CCCO1 (stereo unspecified) | -33 | 59* | 233* | 4.2* | 78* | 0.2
CCOc1ccc(N=c2scc(-c3ccccc3)n2CCO)cc1 | -4 | -8 | 50 | 1.3 | 0 | 1
O=C(Nc1ccc2nc3n(c(=O)c2c1)CCCCC3)c1c(F)ccc([N+](=O)[O-])c1F | . | 68* | . | . | . | .
CC(C)C(=O)Nc1c(-c2ccccc2)c(=O)c2ccccc2n1C | -12 | 3 | . | . | . | .
CCCCn1c(N)c(N(CC(C)C)C(=O)CN2C(=O)NC3(CCC(C(C)(C)CC)CC3)C2=O)c(=O)[nH]c1=O (stereo unspecified) | . | -22 | . | . | . | .
COC(=O)c1cccc(NC(=O)/C=C/c2ccc([N+](=O)[O-])cc2)c1 | 10 | 71* | -5 | 1.3 | 22 | 0.8
COCC(C)N=C1NN=C(c2c[nH]c3ccccc23)CS1 (stereo unspecified) | 2 | 6 | 6 | 1.6 | 33 | 0.7
Cc1ccc(C2=NN(CCC(=O)NCc3ccc4c(c3)OCO4)C(=O)CC2)cc1 | 4 | 7 | -12 | 0.9 | -4 | 1
CC(=O)Oc1ccc(OC(C)=O)c2c1CC1(C)OC1(C)C2 (stereo unspecified) | . | -8 | . | . | . | .
CCc1nc2ccc(C(=O)NCc3ccccc3OC)cn2c1N(C)Cc1ccc(N(C)C)cc1 | . | -3 | . | . | . | .
CCOC(=O)c1cc2c(=Cc3ccc(N(C)C)cc3)c3ccccc3n2[n+]1C | . | 53* | . | . | . | .
O=C(Nc1ccc([N+](=O)[O-])cc1Cl)c1cc(Cl)ccc1O | . | 80* | . | . | . | .
Cc1ccc(-n2nc(C)c3c(-c4cccs4)c(C#N)c(N)nc32)cc1 | 18 | 9 | 4 | 0.86 | -2 | 1
Cc1cc(C)cc(NC(=O)Nc2c(Br)cnn2C)c1 | . | -1 | . | . | . | .
NC(=O)N/N=C/c1cn(-c2ccccc2)nc1-c1cccs1 | 44 | 39 | 33 | 1.1 | 70* | 0.3
SMILES | PPC-1+TRAIL kill | C8 TRAIL sens | APP 5'UTR act | NF-kB neuron act | FLuc inhib CS | FLuc stim CS
CCCCN(CC)CCCNC(=O)C1c2ccccc2C(=O)N(C)C1c1cn(C)c2ccccc12 (stereo unspecified) | -8 | 61* | -2 | 1.1 | -3 | 1
COc1ccc(/C=N/Nc2nccnc2Cl)c(OC)c1 | 16 | 3 | 26 | 2.4 | 52* | 0.5
Fc1ccc2nc3[nH]c4ccccc4c3nc2c1 | 8 | 30 | 157* | 4.4* | 35 | 0.6
COc1ccc(NC(=O)c2nc(S(=O)(=O)Cc3cccc(C)c3)ncc2Cl)c(OC)c1 | . | 52* | . | . | . | .
O=C(CSc1nc(O)c(C2CCCCC2)c(=O)[nH]1)Nc1ccccc1Cl | . | -1 | . | . | . | .
c1ccc(CSc2ccc(-c3ccco3)nn2)cc1 | 26 | 59* | 110 | 3.9* | 83* | 0.2
COc1ccc(/C=N/c2nc3ccccc3n2C)cc1OC | 18 | 4 | 10 | 1.2 | 70* | 0.3
CCCCCCC1/C(=N\NC(=O)c2ccccc2)CCC1C(=O)OC (stereo unspecified) | . | 25 | . | . | . | .
Cc1nn(C)cc1/C=C/C(=O)c1ccc(O)cc1 | 14 | 34 | 54 | 2.4 | 57* | 0.4
Clc1c(-c2ccccc2)nnn1-c1ccccc1 | 9 | 21 | 153* | 4.8* | 69* | 0.3
O=C(Nc1ccc(N2CCN(Cc3ccccc3F)CC2)cc1)c1ccc([N+](=O)[O-])o1 | . | 89* | . | . | . | .
CCOC(=O)[C@@H]1[C@H]2COc3ccccc3[C@H]2N2C(=O)N(c3ccc(Br)cc3)C(=O)[C@]12C | . | -4 | . | . | . | .
CC(=O)n1cc(N(C(=O)CCl)c2ccc([N+](=O)[O-])cc2)c2ccccc21 | 8 | 72* | . | . | . | .
Cc1cccc(-c2nc3cc([N+](=O)[O-])ccc3o2)c1 | 6 | 19 | 82 | 3.5* | 18 | 0.8
CCOC(=O)CCc1c(C(=O)OCC)[nH]c(CC)c1C(=O)OCc1ccccc1 | 11 | -2 | . | . | . | .
Cc1ccc2c(c1)-c1cc(C)ccc1C2=O | . | -7 | . | . | . | .
FC(F)(F)c1ccc(Cl)c(Nc2nnc(-c3ccncc3)s2)c1 | . | 16 | . | . | . | .
Cc1ccc(-n2nnc(-c3ccnc4ccccc34)n2)cc1 | -3 | 26 | 111 | 4.2* | 48 | 0.5
CC(NC(=O)c1csc2ccccc12)C1CCCO1 (stereo unspecified) | 8 | 7 | -7 | 0.95 | -4 | 1
Nc1c(-c2ccccc2)cnn1-c1ccccc1 | . | 54* | . | . | . | .
CCOc1cc(NC2CS(=O)(=O)CC2O)c(OCC)cc1NC(=O)c1ccccc1 (stereo unspecified) | 13 | 51* | 9 | 0.59 | -8 | 1.1
Cc1ccc2cc(NC(=O)c3cccc(F)c3)ccc2n1 | 5 | 46* | . | . | . | .
Cc1cc2ccccc2c(=O)n1CC(=O)NCCC1=CCCCC1 | 21 | -1 | -6 | 1.1 | 60* | 0.4
O=C(Nc1cc(Cl)cc(Cl)c1)c1cnn2cccnc12 | -1 | 3 | -7 | 1.3 | -3 | 1
O=C1C=C(c2ccccc2)CO1 | . | -4 | . | . | . | .
C/C(=N\NC(=O)c1ccoc1C)c1cccnc1 | -1 | 27 | 152* | 12* | 13 | 0.9
O=C(NCCSSCCNC(=O)c1ccccc1)c1ccccc1 | . | -4 | . | . | . | .
